Assay results published in ChEMBL document CHEMBL1135989, “Synthesis and in vitro pharmacology of substituted quinoline-2,4-dicarboxylic acids as inhibitors of vesicular glutamate transport” (J Med Chem, 2002).

What was measured:
[1] = target: T1, Vesicular glutamate transporter 3 (Rattus norvegicus) (UniProt Q7TSF2); assay: Inhibition of Vesicular glutamate transporter (VGLUT) by the ability to block the uptake of 250 uM of [3,4-3H]-L-glutamate into synaptic vesicles isolated from rat forebrain at equimolar conc. (250 uM ); assay type: functional
T1 sequence (whole entry): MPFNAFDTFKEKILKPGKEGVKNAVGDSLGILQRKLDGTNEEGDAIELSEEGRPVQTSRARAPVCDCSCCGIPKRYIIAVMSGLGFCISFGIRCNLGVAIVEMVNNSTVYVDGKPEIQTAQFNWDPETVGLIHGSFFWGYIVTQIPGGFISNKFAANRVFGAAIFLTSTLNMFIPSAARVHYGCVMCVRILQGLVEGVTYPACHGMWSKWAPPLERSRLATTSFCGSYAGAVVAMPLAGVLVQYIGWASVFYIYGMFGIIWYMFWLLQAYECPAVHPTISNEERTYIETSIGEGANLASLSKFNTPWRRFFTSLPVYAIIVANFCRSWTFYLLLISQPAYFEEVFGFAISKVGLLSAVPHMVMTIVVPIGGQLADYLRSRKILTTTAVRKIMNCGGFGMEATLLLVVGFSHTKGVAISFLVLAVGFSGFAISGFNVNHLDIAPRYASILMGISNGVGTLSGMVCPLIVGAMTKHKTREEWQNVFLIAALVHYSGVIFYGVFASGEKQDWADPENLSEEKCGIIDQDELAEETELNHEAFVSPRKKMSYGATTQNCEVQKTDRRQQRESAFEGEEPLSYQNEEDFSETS
Summary of the method: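 Same vesicle uptake set-up (0.25 mM [3H]-L-glutamate, 2.0 mM ATP, 30 °C, 1.5 min, filtration/LSC, ATP-free background subtracted), with inhibitor at 250 µM added with substrate. Expressed as % of control uptake, mean ± SEM (n).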

[2] = target: T1, Vesicular glutamate transporter 3 (Rattus norvegicus); assay: Inhibition of Vesicular glutamate transporter (VGLUT) by the ability to block the uptake of 250 uM of [3,4-3H]-L-glutamate into synaptic vesicles isolated from rat forebrain at a 20 fold excess (5 mM) of inhibitor; assay type: functional
Summary of the method: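 Inhibitor at 5 mM added with substrate. Quenched in ice-cold 150 mM KCl, filtered, counted by LSC. ATP-free uptake subtracted. Expressed as % of control uptake, mean ± SEM (n).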

[3] = target: T2, Vesicular glutamate transporter 3 (Rattus norvegicus, UniProt Q7TSF2); assay: Estimated inhibitory conc. against Vesicular glutamate transporter (VGLUT), using Cheng-Prushoff equation
T2 sequence (Q7TSF2 whole entry): T1 sequence (whole entry)
Summary of the method: (§1)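 Rat forebrain synaptic vesicles (male Sprague-Dawley, stored -80 °C). Vesicles (100-150 µg protein) preincubated 5 min at 30 °C. Ran 1.5 min, then filtration and LSC. Uptake without ATP subtracted. IC50 from dose-response; Ki by Cheng-Prusoff.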

[4] = target: T2, Vesicular glutamate transporter 3; assay: Evaluated for competitive inhibition against Vesicular glutamate transporter (VGLUT), and Ki value was reported.
[5] = target: T2, Vesicular glutamate transporter 3; assay: Compound was evaluated for the inhibition of Vesicular glutamate transporter (VGLUT)
[6] = target: T2, Vesicular glutamate transporter 3; assay: Compound was evaluated for competitive inhibition against Vesicular glutamate transporter (VGLUT), and Ki value was reported,.using Cheng-Prushoff equation; summary of the method: as §1
[7] = target: T2, Vesicular glutamate transporter 3; assay: Inhibitory conc. against Vesicular glutamate transporter (VGLUT), derived from Lineweaver-Burke analysis
Summary of the method: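 Uptake into rat forebrain synaptic vesicles (ATP 2.0 mM, 30 °C, 1.5 min, [3H]-L-glutamate, filtration and LSC) run across both inhibitor and substrate concentrations. Ki from Lineweaver-Burk double reciprocal plots (1/V vs 1/[S]) and a replot of Km(app) against inhibitor concentration.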

| Glutamate uptake remaining (% of control) [1] [%] | Glutamate uptake remaining (% of control) [2] [%] | Compound | also measured |
| --- | --- | --- | --- |
| 100 | – | O=C(O)c1cc(C(=O)O)c2cccc(C(=O)O)c2n1 | – |
| – | 2 | O=C(O)c1cc(C(=O)O)c2cc(Br)cc(Br)c2n1 | – |
| 85 | 3 | O=C(O)c1cc(C(=O)O)c2cc(OCc3ccccc3)ccc2n1 | Ki [3]: 368 µM |
| 100 | – | O=C(O)c1cc(C(=O)O)c2cc(OCCO)ccc2n1 | – |
| 47 | – | O=C(O)c1cc(C(=O)O)c2cc(CCc3ccccc3)ccc2n1 | Ki [3]: 143 µM |
| 100 | 48 | COc1ccc2c(C(=O)O)cc(C(=O)O)nc2c1 | – |
| 91 | – | O=C(O)c1cc(C(=O)O)c2ccc(-c3ccccc3)cc2n1 | – |
| 100 | 40 | COc1cc(OC)c2nc(C(=O)O)cc(C(=O)O)c2c1 | – |
| 67 | – | O=C(O)c1cc(C(=O)O)c2cc(OC3CCCCC3)ccc2n1 | – |
| 50 | 1 | O=C(O)c1cc(C(=O)O)c2ccc(OCc3ccccc3)cc2n1 | – |
| 51 | – | O=C(O)c1cc(C(=O)O)c2cc(/C=C/c3ccccc3)ccc2n1 | Ki [7]: 129 µM; Ki [3]: 167 µM |
| 90 | 20 | COc1cccc2c(C(=O)O)cc(C(=O)O)nc12 | – |
| – | 2 | O=C(O)c1cc(C(=O)O)c2ccc(Cl)c(Cl)c2n1 | – |
| 79 | – | CCCCCCOc1ccc2nc(C(=O)O)cc(C(=O)O)c2c1 | – |
| 100 | 39 | O=C(O)c1cc(C(=O)O)c2cccc(F)c2n1 | – |
| 73 | 2 | O=C(O)c1cc(C(=O)O)c2cccc(O)c2n1 | Ki [3]: 286 µM |
| 100 | 62 | COc1ccc(OC)c2c(C(=O)O)cc(C(=O)O)nc12 | – |

Further lines, the compound ahead of its results:

| Compound | Glutamate uptake remaining (% of control) [1] [%] | Glutamate uptake remaining (% of control) [2] [%] | also measured |
| --- | --- | --- | --- |
| COc1cc2nc(C(=O)O)cc(C(=O)O)c2cc1OC | 100 | 58 | – |
| O=C(O)c1cc(C(=O)O)c2c(I)cccc2n1 | 100 | – | – |
| O=C(O)c1cc(O)c2cccc(O)c2n1 [XANTHURENATE] | – | – | Ki [4]: 190 µM |
| COc1cc(OC)c2c(C(=O)O)cc(C(=O)O)nc2c1 | 100 | 15 | – |
| O=C(O)c1cc(=O)c2ccccc2[nH]1 [TRANSTORINE] | – | – | Ki [5]: 1300 µM |
| N[C@]1(C(=O)O)CC[C@H](C(=O)O)C1 (relative stereo) | – | – | Ki [4]: 700 µM |
| O=C(O)c1cc(C(=O)O)c2cc(OCCc3ccccc3)ccc2n1 | – | – | Ki [3]: 189 µM |
| O=C(O)c1cc(C(=O)O)c2cc(-c3cccc4ccccc34)ccc2n1 | 53 | – | – |
| O=C(O)c1cc(C(=O)O)c2cc(Br)ccc2n1 | 74 | 2 | – |
| O=C(O)c1cc(C(=O)O)c2ccc(CCc3ccccc3)cc2n1 | 29 | – | – |
| O=C(O)c1cc(C(=O)O)c2cc3c(cc2n1)OCO3 | 100 | 24 | – |
| O=C(O)c1cc(C(=O)O)c2cc(Cl)ccc2n1 | 73 | 1 | – |
| Cc1cc(-c2ccc(/N=N/c3ccc4c(S(=O)(=O)O)cc(S(=O)(=O)O)c(N)c4c3O)c(C)c2)ccc1/N=N/c1ccc2c(S(=O)(=O)O)cc(S(=O)(=O)O)c(N)c2c1O [EVANS BLUE] | – | – | Ki [4]: 0.04 µM |
| O=C(O)c1cc(C(=O)O)c2cc(I)ccc2n1 | 87 | 10 | – |
| O=C(O)c1cc(O)c2ccc(Cl)cc2n1 [7-CHLOROKYNURENIC ACID] | – | – | Ki [4]: 590 µM |
| O=C(O)c1cc(C(=O)O)c2c(Br)cccc2n1 | 100 | 11 | – |
| O=C(O)c1cc(C(=O)O)c2c(/C=C/c3ccccc3)cccc2n1 | 27 | – | – |
| O=C(O)c1cc(C(=O)O)c2cc(OCCCCCCO)ccc2n1 | 74 | – | – |
| O=C(O)c1cc(C(=O)O)c2cc(/C=C/c3ccc(-c4ccccc4)cc3)ccc2n1 | 37 | – | Ki [3]: 64 µM |

| Compound | Glutamate uptake remaining (% of control) [1] [%] | Glutamate uptake remaining (% of control) [2] [%] | also measured |
| --- | --- | --- | --- |
| O=C(O)c1cc(C(=O)O)c2cc(/C=C/c3cccc4ccccc34)ccc2n1 | 21 | – | – |
| CCOc1ccc2nc(C(=O)O)cc(C(=O)O)c2c1 | 97 | – | – |
| COc1cc(-c2ccc(/N=N/c3ccc4c(S(=O)(=O)O)cc(S(=O)(=O)O)c(N)c4c3O)c(OC)c2)ccc1/N=N/c1ccc2c(S(=O)(=O)O)cc(S(=O)(=O)O)c(N)c2c1O [CHICAGO SKY BLUE] | – | – | Ki [4]: 0.19 µM |
| O=C(O)c1cc(C(=O)O)c2c(F)cccc2n1 | 100 | 54 | – |
| O=C(O)c1cc(C(=O)O)c2cccc(-c3ccccc3)c2n1 | 88 | – | – |
| O=C(O)c1cc(C(=O)O)c2cc(Oc3ccccc3)ccc2n1 | 74 | – | – |
| O=C(O)c1cc(C(=O)O)c2cc(/N=N/c3ccccc3)ccc2n1 | 31 | 0 | Ki [6]: 288 µM |
| O=C(O)c1cc(C(=O)O)c2cccc(-c3cccc4ccccc34)c2n1 | 70 | – | – |
| O=C(O)c1cc(C(=O)O)c2cc(-c3ccc(-c4ccccc4)cc3)ccc2n1 | 20 | – | Ki [7]: 95 µM; Ki [3]: 41 µM |
| O=C(O)c1cc(C(=O)O)c2c(-c3cccc4ccccc34)cccc2n1 | 64 | – | – |
| O=C(O)c1cc(C(=O)O)c2cc(O)ccc2n1 | 100 | – | – |
| C=C(C[C@H](N)C(=O)O)C(=O)O | – | – | Ki [4]: 3000 µM |
| O=C(O)c1cc(C(=O)O)c2ccc(O)cc2n1 | 100 | – | – |
| O=C(O)c1cc(C(=O)O)c2ccccc2n1 | 100 | 38 | – |
| O=C(O)c1cc(C(=O)O)c2cccc(Br)c2n1 | 100 | 7 | – |
| COc1ccc2nc(C(=O)O)cc(C(=O)O)c2c1 | 100 | 51 | – |
| O=C(O)c1cc(C(=O)O)c2cc(-c3ccccc3)ccc2n1 | 77 | – | – |
| O=C(O)c1cc(C(=O)O)c2cc3c(cc2n1)OCCO3 | 100 | 12 | – |
| O=C(O)c1cc(C(=O)O)c2c(-c3ccccc3)cccc2n1 | 100 | – | – |
